In ChEMBL document CHEMBL1140193, “Synthesis and anti-inflammatory evaluation of methylene bridged benzofuranyl imidazo[2,1-b][1,3,4]thiadiazoles” (Eur J Med Chem, 2008):

Columns and labels:
Rattus norvegicus [1] = test: Analgesic activity in Wistar albino rat […] assessed as reaction time for tail withdrawal at 100 mg/kg, po after 300 mins by tail flick method; format: functional
Procedure, shortened: (§1)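 Rat tail-flick test: latency for the rat to withdraw its tail from hot water at 55 ± 0.5 °C. Drugs given orally. Reaction time in seconds read at 60, 90, 120 and 300 min after dosing. Treated animals compared with control and with a nimesulide standard. Wistar albino rats, 150-200 g, either sex; food withdrawn 12 h before and during testing.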

Rattus norvegicus [2] = test: Analgesic activity in Wistar albino rat […] assessed as reaction time for tail withdrawal at 100 mg/kg, po after 60 mins by tail flick method; format: functional; procedure, shortened: as §1
Rattus norvegicus [3] = test: Analgesic activity in Wistar albino rat […] assessed as reaction time for tail withdrawal at 100 mg/kg, po after 120 mins by tail flick method; format: functional; procedure, shortened: as §1
Rattus norvegicus [4] = test: Antiinflammatory activity in Wistar albino rat assessed as inhibition of carrageenan-induced paw oedema at 100 mg/kg, po measured 0.5 hrs after carrageenan challenge; format: functional
Procedure, shortened: (§2)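 Albino rats, 6 per group, dosed orally at 100 mg kg^-1; ibuprofen 100 mg kg^-1 as standard. One hour after dosing, 0.1 ml of 1% carrageenan with 2% gum acacia in normal saline injected subplantar into the right hind paw. Paw volume measured by plethysmometer; % inhibition versus control calculated. One-way ANOVA with Dunnett's t test.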

Rattus norvegicus [5] = test: Antiinflammatory activity in Wistar albino rat assessed as inhibition of carrageenan-induced paw oedema at 100 mg/kg, po measured 1 hr after carrageenan challenge; format: functional; procedure, shortened: as §2
Rattus norvegicus [6] = test: Toxicity in Wistar albino rat assessed as induction of gastric ulceration up to 3 g/kg, po after 8 hrs; format: organism-based, Stomach; details: in vivo, 3000 mg/kg
Procedure, shortened: (§3)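 Acute toxicity: albino rats of either sex in groups of six, oral doses from 100 up to 3000 mg kg^-1. Rats observed continuously for 8 h for changes in motor activity, ataxia, tremors, convulsions, sedation and lacrimation. Ulceration and haemorrhagic spots also inspected.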

Rattus norvegicus [7] = test: Analgesic activity in Wistar albino rat […] assessed as increase in reaction time for tail withdrawal at 100 mg/kg, po after 180 mins by tail flick method; format: functional
Rattus norvegicus [8] = test: Toxicity in Wistar albino rat assessed as induction of haemorrhagic spots up to 3 g/kg, po after 8 hrs; format: organism-based; details: in vivo, 3000 mg/kg; procedure, shortened: as §3
Rattus norvegicus [9] = test: Toxicity in Wistar albino rat assessed as induction of convulsions and tremors up to 3 g/kg, po after 8 hrs; format: organism-based; details: in vivo, 3000 mg/kg; procedure, shortened: as §3
Rattus norvegicus [10] = test: Toxicity in Wistar albino rat assessed as effect on motor activity up to 3 g/kg, po after 8 hrs; format: organism-based; details: in vivo, 3000 mg/kg; procedure, shortened: as §3
Rattus norvegicus [11] = test: Toxicity in Wistar albino rat assessed as induction of sedation up to 3 g/kg, po after 8 hrs; format: organism-based; details: in vivo, 3000 mg/kg; procedure, shortened: as §3
Rattus norvegicus [12] = test: Analgesic activity in Wistar albino rat […] assessed as increase in reaction time for tail withdrawal at 100 mg/kg, po after 300 mins by tail flick method; format: functional; procedure, shortened: as §1
Rattus norvegicus [13] = test: Toxicity in Wistar albino rat assessed as mortality up to 3 g/kg, po after 24 hrs; format: organism-based; details: in vivo, 3000 mg/kg
Procedure, shortened: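 Albino rats of either sex, six per group, dosed orally from 100 up to 3000 mg kg^-1 body weight. Animals were watched continuously for 8 h for signs of acute toxicity such as altered motor activity, ataxia, tremors, convulsions, sedation and lacrimation, and were checked for mortality over a 24 h period. Food was withheld for 12 h before dosing.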

Rattus norvegicus [14] = test: Antiinflammatory activity in Wistar albino rat assessed as inhibition of carrageenan-induced paw oedema at 100 mg/kg, po measured 3 hrs after carrageenan challenge; format: functional; procedure, shortened: as §2
Rattus norvegicus [15] = test: Antiinflammatory activity in Wistar albino rat assessed as inhibition of carrageenan-induced paw oedema at 100 mg/kg, po measured 4 hrs after carrageenan challenge; format: functional; procedure, shortened: as §2
Rattus norvegicus [16] = test: Antiinflammatory activity in Wistar albino rat assessed as inhibition of carrageenan-induced paw oedema at 100 mg/kg, po measured 5 hrs after carrageenan challenge; format: functional; procedure, shortened: as §2
Rattus norvegicus [17] = test: Analgesic activity in Wistar albino rat […] assessed as reaction time for tail withdrawal at 100 mg/kg, po after 30 mins by tail flick method; format: functional
Rattus norvegicus [18] = test: Antiinflammatory activity in Wistar albino rat assessed as inhibition of carrageenan-induced paw oedema at 100 mg/kg, po measured 2 hrs after carrageenan challenge; format: functional; procedure, shortened: as §2
Rattus norvegicus [19] = test: Analgesic activity in Wistar albino rat […] assessed as reaction time for tail withdrawal at 100 mg/kg, po after 180 mins by tail flick method; format: functional

Compound | Activity (Rattus norvegicus [1]) [s] | Activity (Rattus norvegicus [2]) [s] | Activity (Rattus norvegicus [3]) [s] | inhibition in vivo at 100 mg/kg (Rattus norvegicus [4]) [%] | inhibition in vivo at 100 mg/kg (Rattus norvegicus [5]) [%] | Activity (Rattus norvegicus [6]) | Activity (Rattus norvegicus [7]) [%] | Activity (Rattus norvegicus [8]) | Activity (Rattus norvegicus [9]) | Activity (Rattus norvegicus [10]) | Activity (Rattus norvegicus [11]) | Activity (Rattus norvegicus [12]) [%] | Activity (Rattus norvegicus [13]) | inhibition in vivo at 100 mg/kg (Rattus norvegicus [14]) [%] | inhibition in vivo at 100 mg/kg (Rattus norvegicus [15]) [%] | inhibition in vivo at 100 mg/kg (Rattus norvegicus [16]) [%] | Activity (Rattus norvegicus [17]) [s] | inhibition in vivo at 100 mg/kg (Rattus norvegicus [18]) [%] | Activity (Rattus norvegicus [19]) [s]
Cc1ccc2c(Cc3nn4c(C#N)c(-c5ccc(Cl)cc5)nc4s3)coc2c1 | 7.167 | 4.067 | 6.617 | 4.77 | 13.4 | Non-toxic | 207.49 | Non-toxic | Non-toxic | Non-toxic | Non-toxic | 167.12 | Non-toxic | 43.4 | 51.2 | 53.5 | 3.7 | 28 | 8.25
Cc1ccc2c(Cc3nn4c(/C=N/O)c(-c5ccc(Cl)cc5)nc4s3)coc2c1 | 2.6 | 2.667 | 2.633 | 6 | 5.19 | Non-toxic | 1.26 | Non-toxic | Non-toxic | Non-toxic | Non-toxic | -3.09 | Non-toxic | 10 | 11.1 | 31 | 2.483 | 11.2 | 2.717
